inhibition, Activity and solubility data for one compound are collected here from ChEMBL document CHEMBL4433211, “Discovery of the First-in-Class GSK-3β/HDAC Dual Inhibitor as Disease-Modifying Agent To Combat Alzheimer's Disease” (ACS Med Chem Lett, 2019).

Data set [1] addresses Histone deacetylase (Homo sapiens) (UniProt Q13547+O15379+Q9UBN7+Q92769+Q9UQL6+Q8WUI4+Q9BY41+Q96DB2+P56524+Q9UKV0+Q969S8). The data set is described as follows: Inhibition of HDAC in human SH-SY5Y cells assessed as increase in acetylation of histone 3 at lysines 9/14 at 0.1 to 5 uM incubated for 30 hrs by Western blot analysis. Type of data set: cell-based. The essentials:
(§1)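 Human neuroblastoma SH-SY5Y cells treated 30 h at 0.1, 1.0 and 5.0 μM; cell lysates probed by Western blot for acetylated α-tubulin (HDAC6 cellular marker) and histone H3 acetylated at lysines 9/14 (H3K9K14ac).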
On the technique in general: In western blotting, separated proteins are transferred to a membrane and probed.

For data set [2], the target named is T1, Protein deacetylase HDAC6 (Homo sapiens) (UniProt Q9UBN7).
T1 sequence (whole entry): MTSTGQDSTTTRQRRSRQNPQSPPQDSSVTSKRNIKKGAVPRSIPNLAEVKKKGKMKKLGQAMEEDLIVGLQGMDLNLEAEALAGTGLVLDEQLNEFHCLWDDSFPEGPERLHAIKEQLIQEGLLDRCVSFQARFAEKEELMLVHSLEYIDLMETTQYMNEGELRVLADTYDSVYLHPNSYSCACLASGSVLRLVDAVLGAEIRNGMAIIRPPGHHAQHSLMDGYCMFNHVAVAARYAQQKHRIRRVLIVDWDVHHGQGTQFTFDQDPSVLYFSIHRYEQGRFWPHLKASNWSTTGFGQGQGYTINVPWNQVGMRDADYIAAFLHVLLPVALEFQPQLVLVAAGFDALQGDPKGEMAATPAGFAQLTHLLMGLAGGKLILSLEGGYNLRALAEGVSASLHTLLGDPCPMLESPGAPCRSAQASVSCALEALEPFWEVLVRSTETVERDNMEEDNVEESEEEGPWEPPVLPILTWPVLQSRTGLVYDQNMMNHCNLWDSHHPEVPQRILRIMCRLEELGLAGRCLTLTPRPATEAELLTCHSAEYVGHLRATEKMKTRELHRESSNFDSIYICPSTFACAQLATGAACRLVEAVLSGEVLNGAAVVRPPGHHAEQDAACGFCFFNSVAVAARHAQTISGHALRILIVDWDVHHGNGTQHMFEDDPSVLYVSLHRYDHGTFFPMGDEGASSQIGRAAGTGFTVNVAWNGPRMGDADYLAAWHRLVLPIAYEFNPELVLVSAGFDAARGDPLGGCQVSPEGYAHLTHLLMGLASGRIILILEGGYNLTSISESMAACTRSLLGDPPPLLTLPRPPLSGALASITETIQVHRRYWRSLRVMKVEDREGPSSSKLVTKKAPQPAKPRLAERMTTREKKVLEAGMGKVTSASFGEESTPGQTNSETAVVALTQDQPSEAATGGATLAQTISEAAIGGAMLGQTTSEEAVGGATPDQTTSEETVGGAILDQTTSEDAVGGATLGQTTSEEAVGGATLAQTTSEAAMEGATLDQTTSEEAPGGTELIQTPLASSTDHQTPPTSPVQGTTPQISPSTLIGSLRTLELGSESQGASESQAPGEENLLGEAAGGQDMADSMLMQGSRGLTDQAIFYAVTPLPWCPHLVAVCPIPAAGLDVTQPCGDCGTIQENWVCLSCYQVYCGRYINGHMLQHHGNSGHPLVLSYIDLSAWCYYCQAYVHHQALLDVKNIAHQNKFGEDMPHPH
Nature of the data set: Inhibition of HDAC6 in human SH-SY5Y cells assessed as increase in acetylation of alpha-tubulin incubated for 30 hrs by Western blot analysis. Type of data set: cell-based. A digest of the protocol:
as §1

Data set [3] deals with SH-SY5Y. The data set is described as follows: Induction of neurogenesis in human SH-SY5Y cells assessed as upregulation of N-myc mRNA at 10 uM incubated for 24 hrs by RT-PCR analysis. It is filed as functional, cell-based. The essentials: (§2)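 SH-SY5Y cells treated 24 h (10 μM, or 1 μM for one parent compound; retinoic acid positive control); GAP43, N-myc and MAP-2 mRNA measured by RT-PCR, expressed as fold of control.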

For data set [4], the system named is SH-SY5Y. The data set is described as follows: Induction of neurogenesis in human SH-SY5Y cells assessed as upregulation of MAP-2 mRNA at 10 uM incubated for 24 hrs by RT-PCR analysis. It is filed as functional, cell-based. A digest of the protocol: as §2
The next data set deals with Microglia. Nature of the data set: Immunomodulatory activity in LPS treated Wistar rat primary microglial cells assessed as decrease in MRC1 expression level at 5 to 50 uM incubated for 24 hrs by western blot analysis. It is filed as functional, cell-based. The essentials: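 Primary microglial cells treated 24 h with LPS in presence or absence of test compound; NOS2, MRC1 and TREM2 protein assessed by Western blot, normalized to GAPDH.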

The test system of data set [5] is SH-SY5Y. The data set is described as follows: Neuroprotective activity against H2O2-induced cell death in human SH-SY5Y cells at 0.1 uM incubated for 24 hrs by MTS assay. Type of data set: functional, cell-based. The essentials: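 SH-SY5Y cells challenged 24 h with H2O2 (25 and 50 μM) in presence of compounds (0.1–10 μM), alone or as a two-compound combination; viability by MTS assay as % of control.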
For orientation: Formazan colour is commonly taken as a measure of viable cells.

The nature of data set [6]: Aqueous solubility of the compound in PBS incubated for 24 hrs under continuous stirring condition by UV spectrometric assay. Type of data set: physicochemical.
Data set [7] deals with Glycogen synthase kinase-3 beta (Homo sapiens, UniProt P49841). The data set is described as follows: Inhibition of GSK3beta in human SH-SY5Y cells assessed as reduction in copper-induced tau hyperphosphorylation at 10 uM preincubated for 1 hr followed by copper addition and measured after 26 hrs by ELISA. The following applies: in the assay text read “16 hrs” for “26 hrs”. Type of data set: cell-based. The essentials:
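Differentiated SH-SY5Y cells pretreated 1 h with test agent (LiCl 10 mM reference; compounds 10 μM), then copper 400 μM for 16 h; cells scraped, phospho-tau quantified by immunoenzymatic assay at 450 nm; mean ± SEM.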
In general terms: ELISA stands for enzyme-linked immunosorbent assay.

The subject of data set [8] is SH-SY5Y. Nature of the data set: Induction of neurogenesis in human SH-SY5Y cells assessed as upregulation of GAP43 mRNA at 10 uM incubated for 24 hrs by RT-PCR analysis. It is filed as functional, cell-based. A digest of the protocol:
as §2

Converted amounts (≈) assume the structure as drawn. The source made the active and inactive calls. The calls are words filed in the database; no cut-off is given here.

Glycogen synthase kinase-3 beta, sequence (P49841 whole entry, looked up): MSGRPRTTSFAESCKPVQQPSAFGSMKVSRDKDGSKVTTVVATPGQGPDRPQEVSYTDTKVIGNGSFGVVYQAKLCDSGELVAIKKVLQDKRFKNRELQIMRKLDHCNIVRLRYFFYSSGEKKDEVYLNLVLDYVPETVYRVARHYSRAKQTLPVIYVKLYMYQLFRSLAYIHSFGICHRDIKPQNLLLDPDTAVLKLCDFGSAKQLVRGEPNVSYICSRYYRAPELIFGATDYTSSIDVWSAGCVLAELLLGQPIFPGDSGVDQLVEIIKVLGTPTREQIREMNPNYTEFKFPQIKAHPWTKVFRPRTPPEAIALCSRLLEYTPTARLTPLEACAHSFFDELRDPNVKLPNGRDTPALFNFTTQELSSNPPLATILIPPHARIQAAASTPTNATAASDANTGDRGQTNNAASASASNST

Consider `O=C(CCCCCNC(=S)Nc1ccc2c(c1)C(=O)NC2=O)NO`, for which the inhibition entry in data set [1] was “inactive”. Further, in data set [2], the inhibition entry is “Dose-dependent effect”. Also, the result in the data set with SH-SY5Y [3], in the data set with SH-SY5Y [4], with Microglia, in the data set with SH-SY5Y [5] and in the data set on SH-SY5Y [8] was Active. For the same compound, the concentration in solution in [6] (solubility at 24 h) was 153 µM (≈ 53.8 µg/mL). Further, the inhibition result in data set [7] is “Active”.

As usually defined, the solubility is how much of the substance goes into solution per volume. A low value points to a poorly soluble substance.
